# Dynein transport: blocks dynein driven cargo transport along microtubules. 3617.4 mouse cells, GR-EGFP nuclear translocation imaging; test concentration mostly 20 µM; stimulated with dexamethasone, 1 µM; stronger effect = lower value. z-score, hits read low. 220,000 tested, 0.47% active;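 active = plate z-score of nuclear minus cytoplasmic receptor signal below a set negative limit, without overly bright fluorescence or cell loss, cut at about -3.5 in these data, passing the limit was not always enough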;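 note: z-score of nuclear minus cytoplasmic ring GR-EGFP intensity difference per well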
#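 Medium: Induction medium lacking tetracycline, stripped serum | Probe or stimulus: 1.0 µM final dexamethasone stimulus | Schedule: 48 h induction, then 1 h compound, then 30 min agonist, 37 °C | Signal: Automated 10x imaging of fixed Hoechst-stained cells | Evaluation: Per-cell GR-EGFP intensity, nucleus versus surrounding cytoplasmic ring, well-averaged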
# MEKK3 PB1 HTS: raises or lowers MEK5 binding to the human MEKK3 PB1 domain; bead-based flow cytometry, Alexa488-MEK5 binding to MEKK3; actives lie on both sides; 0 = blocked by unlabeled MEK5, 100 = vehicle; binding response (% of control), % at 10 µM; 290,000 tested, 1.4% active; AID 1529;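 active = binding response more than 3 SD above or below the average of its plate-row segment, actives on both sides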;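 note: Alexa488 bead fluorescence after subtracting the streptavidin-only scavenger bead signal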
# Target sequence (Q99759 whole entry, looked up, the tested form may be a part): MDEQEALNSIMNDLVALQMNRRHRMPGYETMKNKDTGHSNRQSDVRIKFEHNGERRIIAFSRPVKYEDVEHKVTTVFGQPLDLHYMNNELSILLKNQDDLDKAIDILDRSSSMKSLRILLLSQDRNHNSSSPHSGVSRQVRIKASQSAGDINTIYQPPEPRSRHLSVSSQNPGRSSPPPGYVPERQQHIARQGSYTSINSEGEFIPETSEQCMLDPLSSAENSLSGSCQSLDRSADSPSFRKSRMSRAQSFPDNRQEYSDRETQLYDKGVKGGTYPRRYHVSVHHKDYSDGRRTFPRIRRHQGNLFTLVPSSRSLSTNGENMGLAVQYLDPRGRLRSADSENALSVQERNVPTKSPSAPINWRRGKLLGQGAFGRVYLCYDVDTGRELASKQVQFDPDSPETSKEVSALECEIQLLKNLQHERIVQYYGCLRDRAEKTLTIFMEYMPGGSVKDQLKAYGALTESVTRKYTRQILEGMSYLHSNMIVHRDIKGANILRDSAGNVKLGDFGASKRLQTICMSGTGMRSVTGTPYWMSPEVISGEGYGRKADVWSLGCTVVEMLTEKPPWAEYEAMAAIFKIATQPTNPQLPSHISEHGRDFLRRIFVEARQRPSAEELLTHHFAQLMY
# MEKK2mut PB1 HTS: signal of MEK5 binding to mutant human MEKK2 PB1 domain | bead flow cytometry, Alexa488-MEK5 binding to MEKK2 mutant | percent response, % at 10 µM | 290,000 tested, 0.35% active | AID 1530; in the data active = percent response above about 24%, passing the limit was not always enough
# MEKK2 WT-MEK5: raises or lowers MEK5 binding to wildtype human MEKK2 PB1 domain. 290,000 tested, 1.1% active. binding response (% of control), % at 10 µM. bead flow cytometry, Alexa488-MEK5 binding to MEKK2 WT; actives lie on both sides. Q9Y2U5; in the data active = binding response below about 67% or above about 130%
# ATG4B inh: blocks human ATG4B protease cleavage of LC3 substrate; ATG4B cleavage of LC3-PLA2, NBD-HPC fluorescence, 1 h; inhibition, % at 8.33 µM; 340,000 tested, 0.51% active; in the data active = inhibition above about 40%
# Beta2AR agonist: agonists of human beta-2 adrenergic receptor inducing internalization. Am2.2-beta2AR cells, FAP receptor internalization, flow cytometry. response, % (concentration not given with the values). 340,000 tested, 0.43% active;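 active = response above a set limit, near 3 SD of response in nonfluorescent compounds, cut at about 42% in these data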
# MEKK2wt confirm: raises or lowers MEK5 binding to wildtype human MEKK2, retest | binding response (% of control), % at 10 µM | AID 1892 | 5,900 tested, 2.4% active | shares compounds with MEKK3 PB1 HTS | bead flow cytometry, Alexa488-MEK5 binding to MEKK2 WT; actives lie on both sides; in the data active = binding response below about 16% or above about 210%; inactive = in between
# MEKK2mut confirm: signal of MEK5 binding to mutant human MEKK2, retest; shares compounds with MEKK3 PB1 HTS; bead flow cytometry, Alexa488-MEK5 binding to MEKK2 mutant; percent response, % at 10 µM; 5,900 tested, 2% active; AID 1893; in the data active = percent response mostly above about 71%, no sharp cut-off; inactive = mostly below about 38%;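 note: higher means compound restores mutant binding toward wildtype level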
# MEKK3 confirm: MEKK3-MEK5 PB1 inhibition, single concentration confirmation. shares compounds with MEKK3 PB1 HTS. bead flow cytometry, Alexa488-MEK5 binding to MEKK3; stronger effect = lower value. binding response (% of control), % at 10 µM. AID 1894. 5,900 tested, 1.8% active;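 active = binding response below 72% of control, or above a set upper limit, though filed actives all read lower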;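 note: 100% = DMSO only wells and 0% = binding blocked by excess unlabeled MEK5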
# The depositor's hits bear a star; . = not tested or not shown; [ ] = remark or other dose. Most compounds without a hit are left out; they make up all but 2.9% or so of the library.
SMILES,Dynein transport,MEKK3 PB1 HTS,MEKK2mut PB1 HTS,MEKK2 WT-MEK5,ATG4B inh,Beta2AR agonist,MEKK2wt confirm,MEKK2mut confirm,MEKK3 confirm
CCOC(=O)NC(NCc1ccccc1)(C(F)(F)F)C(F)(F)F,0.18,137*,1,111,2,6,105,4,105
Cc1ccc(C)c(S(=O)(=O)N2CCN(C(=O)c3ccncc3)CC2)c1,.,.,.,.,-2,-2,.,.,.
O=C(CSc1nc(O)c(Cc2ccccc2)c(=O)[nH]1)N1CCOCC1,-1.4,131*,31,118,2,4,98,2,99
COc1ccc(/C=N/Nc2ncnc3sc(C)c(C)c23)cc1,-0.6,133*,1,107,-12,2,106,-3,102
CCOC(=O)C1=C(c2ccccc2)NC(N)=NC1c1ccc(OCc2ccc(Cl)cc2)c(OC)c1 (stereo unspecified),-0.58,105,82*,248*,22,1,251*,121*,112
CCN1C[C@@H]2[C@@H]3C(=O)N(C)C(=O)[C@@H]3[C@](Cc3ccccc3)(C1=O)N2C(=O)c1ccccc1,.,.,.,.,-3,-3,.,.,.
Fc1cccc2sc(Nc3nc4c(F)cccc4s3)nc12,-0.63,102,-2,103,-8,-3,.,.,.
COC(=O)c1cc(S(=O)(=O)N2CCOCC2)c(Cl)cc1N1CCOCC1,0.57,95,-4,94,-7,9,.,.,.
O=C(Cn1cnc2c(nnn2Cc2ccc(Cl)cc2)c1=O)N1CCCc2ccccc21,-1.2,69*[inhibitor],-4,80,-22,-5,103,4,108
FC(F)(F)c1nnc2ccc(Sc3ccccn3)nn12,-0.79,1.0*[inhibitor],-28,.,13,12,95,-8,95
O=C(COc1ccc(C2SCCS2)cc1)Nc1ccc(Cl)cc1,-0.23,72*[inhibitor],-15,79,-9,0,99,-3,101
NNc1nc2c(F)cccc2s1,-0.32,140*,0,105,-5,-4,106,0,104
CCOC(=O)c1sc2nc3c(SCC(=O)O)cc(C(=O)c4ccccc4O)cn3c(=O)c2c1C,-0.064,99,-8,88,13,20,.,.,.
COc1cc(NC(=O)C2CCN(S(=O)(=O)c3cccnc3)CC2)cc(OC)c1OC,-0.54,115,25*,114,-3,-2,104,10,108
COc1ccccc1/C=C/CN1CCC(Oc2ccc(C(=O)N3CCCC3)cc2)CC1,.,96,3,103,20,1,.,.,.
O=C(CSc1nc2ccccc2c(=O)n1-c1ccccc1)N1CCN(CCO)CC1,-0.55,2.0*[inhibitor],-21,3.0*[inhibitor],-11,-1,96,1,104
C=CCSc1nsc(NC(=O)Nc2ccc(F)cc2)n1,.,91,-2,92,11,20,.,.,.
CCn1c(SCC(=O)N/N=C/c2ccc(O)c(OC)c2)nc2ccccc21,0.6,163*,1,112,-3,-3,97,0,96
Cn1c(=O)cc(OCCCC(=O)NCc2cccnc2)c2ccccc21,0.55,48*[inhibitor],-16,51,-3,-1,100,-3,99
Cc1ccccc1CCN(C(=O)Cn1nnc2ccccc21)C(C(=O)NC(C)(C)C)c1ccsc1 (stereo unspecified),-0.15,76*[inhibitor],-14,81,-6,3,100,2,99
CCC1(CC)C(=O)NC(=O)NC1=S,.,.,.,.,0,-4,.,.,.
CCCN1CCC(=O)N([C@H](CSc2ccc(OC)cc2)c2ccccc2)CC1,-0.63,129*,4,165*,3,-6,111,3,103
CC1C(=O)C(C)C(c2cccs2)NC1c1cccs1 (stereo unspecified),-0.94,127*,8,124,-1,1,130,11,104
Cc1ccc(S(=O)(=O)NC(Cc2ccccc2)C(=O)O)cc1 (stereo unspecified),-0.74,1.0*[inhibitor],-27,-3.0*[inhibitor],3,-2,91,-6,96
CN(C)S(=O)(=O)c1ccc(C(=O)NC(=O)CSc2ccccc2)cc1,0.69,131*,-1,102,-7,5,100,1,105
SMILES,Dynein transport,MEKK3 PB1 HTS,MEKK2mut PB1 HTS,MEKK2 WT-MEK5,ATG4B inh,Beta2AR agonist,MEKK2wt confirm,MEKK2mut confirm,MEKK3 confirm
O=C(CCCn1c(=O)c2ccccc2n(Cc2cccc(F)c2)c1=O)NC1CCN(Cc2ccccc2)CC1,-0.23,102,3,107,.,.,.,.,.
CCCc1cc(=O)[nH]c(SCc2cc(C(=O)OC)c(C)o2)n1,0.25,2.0*[inhibitor],-16,3.0*[inhibitor],-6,-1,99,-2,101
Cc1ccc2c(CSc3nc4nc(C)cc(C)n4n3)cc(=O)oc2c1,2.3,94,-9,97,-2,-15,.,.,.
O=C(CCN1CCOCC1)NNC(=S)NC(=O)c1ccccc1,-0.39,98,-12,97,-8,3,.,.,.
COc1cccc(/C=C2\SC(=O)NC2=O)c1OCc1ccc(C(=O)O)cc1,-1.2,90,-15,78,13,8,.,.,.
CCc1nnc(NC(=O)CSc2nnc(-c3ccncc3)n2C)s1,0.65,2.0*[inhibitor],1,1.0*[inhibitor],-14,12,103,-1,102
CCCCN(C)CCNC(=O)c1ccc(Cn2c(=S)[nH]c3ccc(Br)cc3c2=O)cc1,-0.17,108,34,171*,5,31,191,55,114
CC(Sc1nnc(Cc2cccs2)n1C1CC1)C(=O)NC1CCS(=O)(=O)C1 (stereo unspecified),.,.,.,.,11,-5,.,.,.
O=C(CSc1ncn[nH]1)c1ccc2c(c1)OCO2,-0.0018,102,7,104,4,3,.,.,.
Cc1cccc(Cc2cnc(NC(=O)C3=NCCN3)s2)c1,-0.7,108,-1,108,-1,-1,.,.,.
Cc1ccccc1-n1c(SCc2c(C)noc2C)nnc1-c1cccnc1,-0.02,101,30*,28*[inhibitor],2,6,109,2,96
CCc1ccccc1N(C)S(=O)(=O)c1cc(-c2cc(C)no2)ccc1OC,.,102,2,105,-20,-14,.,.,.
O=C(Cn1cccc1C(=O)c1ccccc1)NCCCc1ccccc1,.,100,2,102,18,0,.,.,.
COc1cc(CNC2CCCC2)cc(Cl)c1OCc1ccc(F)cc1,-0.78,98,25*,126,-3,8,127,10,104

# Compound activity deposited in PubChem BioAssay by several laboratories.
